Laboratory results from ChEMBL document CHEMBL3808334, “Synthesis and in vitro evaluation of novel triazine analogues as anticancer agents and their interaction studies with bovine serum albumin” (Eur J Med Chem, 2016).

Key:
Format in all cases: functional
U-251 = assay: Growth inhibition of human U251 cells incubated for 48 hrs by sulforhodamine B assay; conditions: U-251, 48 h
Outline: (§1)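 Cells were plated at 5,000–40,000 per well according to doubling time and preincubated 24 h at 37 °C in 5% CO2; time-zero plates were then TCA-fixed. Five concentrations (10-fold or ½-log dilutions, DMSO stock) were incubated 48 h. Cells were TCA-fixed, stained with 0.4% SRB and read at 515 nm. GI50 was taken where [(Ti−Tz)/(C−Tz)]×100 = 50.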

[1] = Growth inhibition of human UO31 cells incubated for 48 hrs by sulforhodamine B assay; conditions: UO-31, 48 h; for CC50: read-out: pLC50 (the source's name) (converted); outline: as §1
SK-MEL-5 [2] = assay: Growth inhibition of human SK-MEL-5 cells assessed as cell growth at 10^-8 M incubated for 48 hrs by sulforhodamine B assay; conditions: SK-MEL-5, 48 h, read-out: Activity
[3] = Growth inhibition of human OVCAR4 cells assessed as cell growth at 10^-8 M incubated for 48 hrs by sulforhodamine B assay; conditions: OVCAR-4, 48 h, read-out: Activity
MCF7 = assay: Growth inhibition of human MCF7 cells assessed as cell growth at 10^-8 M incubated for 48 hrs by sulforhodamine B assay; conditions: MCF7, 48 h, read-out: Activity
[4] = Growth inhibition of human MOLT4 cells assessed as cell growth at 10^-7 M incubated for 48 hrs by sulforhodamine B assay; conditions: MOLT-4, 48 h, read-out: Activity
Outline: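 Cells plated at 5,000–40,000/well according to doubling time and preincubated 24 h at 37 °C, 5% CO₂, with time-zero plates TCA-fixed. Drugs were kept as DMSO concentrates at 400× the top concentration and diluted in medium with 50 µg/ml gentamicin. Five 10-fold or ½-log dilutions were run for 48 h, followed by SRB staining and A515. Percent growth = (Ti−Tz)/(C−Tz)×100, or (Ti−Tz)/Tz×100 when Ti<Tz.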

Malme-3M = assay: Growth inhibition of human MALME-3M cells assessed as cell growth at 10^-4 M incubated for 48 hrs by sulforhodamine B assay; conditions: read-out: Activity
MDA-MB-435 = assay: Growth inhibition of human MDA-MB-435 cells assessed as cell growth at 10^-4 M incubated for 48 hrs by sulforhodamine B assay; conditions: MDA-MB-435, 48 h, read-out: Activity
SK-MEL-5 [5] = assay: Growth inhibition of human SK-MEL-5 cells assessed as cell growth at 10^-7 M incubated for 48 hrs by sulforhodamine B assay; conditions: SK-MEL-5, 48 h, read-out: Activity
[6] = Growth inhibition of human OVCAR4 cells assessed as cell growth at 10^-7 M incubated for 48 hrs by sulforhodamine B assay; conditions: OVCAR-4, 48 h, read-out: Activity
[7] = Growth inhibition of human UO31 cells assessed as cell growth at 10 uM incubated for 48 hrs by sulforhodamine B assay; conditions: UO-31, 48 h, read-out: Activity
[8] = Growth inhibition of human HOP92 cells assessed as cell growth at 10^-6 M incubated for 48 hrs by sulforhodamine B assay; conditions: HOP-92, 48 h, read-out: Activity
[9] = Growth inhibition of human HCT15 cells assessed as cell growth at 10^-6 M incubated for 48 hrs by sulforhodamine B assay; conditions: HCT-15, 48 h, read-out: Activity
Outline: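 Cells seeded at 5,000–40,000/well according to doubling time and preincubated 24 h at 37 °C, 5% CO2. Time-zero plates were TCA-fixed. DMSO concentrate was diluted in medium with 50 µg/ml gentamicin to give five concentrations (10-fold or ½ log steps), then exposed 48 h. Cells were TCA-fixed, stained with 0.4% SRB and read at 515 nm. Percent growth was taken against time-zero and control; GI50, TGI and LC50 derived.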

NCI-H226 = assay: Growth inhibition of human NCI-H226 cells assessed as cell growth at 10^-8 M incubated for 48 hrs by sulforhodamine B assay; conditions: NCI-H226, 48 h, read-out: Activity
[10] = Growth inhibition of human LOXIMVI cells assessed as cell growth at 10^-8 M incubated for 48 hrs by sulforhodamine B assay; conditions: LOX IMVI, read-out: Activity
[11] = Growth inhibition of human HOP62 cells assessed as cell growth at 10^-5 M incubated for 48 hrs by sulforhodamine B assay; conditions: HOP-62, 48 h, read-out: Activity
CCRF-CEM = assay: Growth inhibition of human CCRF-CEM cells assessed as cell growth at 10 uM incubated for 48 hrs by sulforhodamine B assay; conditions: read-out: Activity
Outline: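 One-dose screen at 10 µM final. Cells are plated at 5,000–40,000 per well according to doubling time and preincubated 24 h at 37 °C, 5% CO₂. Compound (DMSO stock diluted in medium with 50 µg/ml gentamicin) is then added for 48 h. Growth percent is read by sulforhodamine B staining, absorbance at 515 nm.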

[12] = Growth inhibition of human COLO205 cells assessed as cell growth at 10 uM incubated for 48 hrs by sulforhodamine B assay; conditions: COLO 205, 48 h, read-out: Activity
Outline: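 Primary screen at one dose (10 µM) across 60 human cancer cell lines. Readout was growth percent relative to untreated control and time-zero.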

[13] = read-out: LC50 (the source's name)
[14] = read-out: pLC50 (the source's name) (converted)

SMILES | GI50 (U-251; read-out: GI50) | TGI (U-251; read-out: TGI) | GI50 (U-251; read-out: pGI50 (converted)) | TGI (U-251; read-out: pTGI (converted)) | GI50 ([1]; read-out: GI50) | TGI ([1]; read-out: TGI) | GI50 ([1]; read-out: pGI50 (converted)) | TGI ([1]; read-out: pTGI (converted)) | growth at 0.01 µM (SK-MEL-5 [2]) | growth at 0.01 µM [3] | growth at 0.01 µM (MCF7) | growth at 0.1 µM [4] | growth at 100 µM (Malme-3M) | growth at 100 µM (MDA-MB-435) | growth at 0.1 µM (SK-MEL-5 [5]) | growth at 0.1 µM [6] | growth at 10 µM [7] | growth at 1 µM [8] | growth at 1 µM [9] | growth at 0.01 µM (NCI-H226) | further results
Fc1ccc(-c2nc(Nc3ccc(-c4nc5ccccc5[nH]4)cc3)nc(N3CCOCC3)n2)cc1 | 2040 nM | 13600 nM | 2040 nM | 13500 nM | 2160 nM | 5640 nM | 2140 nM | 5620 nM | 98% | 99% | 94% | 96% | -58% | -42% | 101% | 104% | -43.5% | 90% | 74% | 100% | CC50 (U-251; [13]): > 100000 nM; CC50 (U-251; [14]): > 100000 nM; LC50 [1]: > 100000 nM; CC50 [1]: > 100000 nM; growth at 0.01 µM [10]: 98%; growth at 10 µM [11]: -34%; growth at 10 µM (CCRF-CEM): -1.84%; growth at 10 µM [12]: -43.7%
c1ccc(-c2nc(Nc3ccc(-c4nc5ccccc5[nH]4)cc3)nc(N3CCOCC3)n2)cc1 | 535 nM | 1760 nM | 537 nM | 1780 nM | 1320 nM | 2910 nM | 1320 nM | 2880 nM | 101% | 104% | 92% | 79% | -54% | -86% | 104% | 103% | -60.6% | 70% | 13% | 107% | CC50 (U-251; [13]): 4890 nM; CC50 (U-251; [14]): 4900 nM; LC50 [1]: 6400 nM; CC50 [1]: 6460 nM; growth at 0.01 µM [10]: 94%; growth at 10 µM [11]: -74%; growth at 10 µM (CCRF-CEM): -15.7%; growth at 10 µM [12]: -68.8%
Clc1ccc(-c2nc(Nc3ccc(-c4nc5ccccc5[nH]4)cc3)nc(N3CCOCC3)n2)cc1 | 215 nM | 442 nM | 214 nM | 447 nM | 1510 nM | 3030 nM | 1510 nM | 3020 nM | 100% | 103% | 92% | 90% | -16% | -49% | 102% | 98% | -87.6% | 68% | -57% | 101% | growth at 0.01 µM [10]: 97%; growth at 10 µM [11]: -77%; growth at 10 µM (CCRF-CEM): -91.5%; growth at 10 µM [12]: -68.4%
c1ccc2[nH]c(-c3ccc(Nc4nc(N5CCCCC5)nc(N5CCOCC5)n4)cc3)nc2c1 | 2180 nM | 10000 nM | 2190 nM | 10000 nM | 2000 nM | 5140 nM | 2000 nM | 5130 nM | 97% | 101% | 95% | 100% | -80% | -29% | 93% | 97% | -37.8% | 95% | 87% | 84% | CC50 (U-251; [13]): 76800 nM; CC50 (U-251; [14]): 77600 nM; LC50 [1]: > 100000 nM; CC50 [1]: > 100000 nM; growth at 0.01 µM [10]: 96%; growth at 10 µM [11]: -52%; growth at 10 µM (CCRF-CEM): 8.74%; growth at 10 µM [12]: -61.3%
